Most compounds without a hit are left out; they make up all but 0.84% or so of the library.
SKN-1 block = blocks SKN-1 activity in C. elegans; C. elegans VP596 Pgst-4::GFP/RFP ratio, acrylamide-induced, 24 h; inhibition, % at 21.8 µM; 360,000 compounds, 0.49% hits; AID 624304;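 active = interference check ratio from 0.5 to 1.5 plus GFP to RFP signal ratio inhibition reaching or exceeding a fixed threshold, cut at about 30% in these data, passing the limit was not always enough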
DDE Tn6 FP inh = inhibitors of Tn6 peptide binding to human fibrin DD(E); P02675; Fibrin DD(E) TRITC-Tn6 fluorescence polarization displacement; inhibition, % at 8.3 µM; 370,000 compounds, 0.21% hits; AID 720509;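 active = inhibition above a per-campaign cutoff: mean of compounds within control limits plus 3 SD, cut at about 15% in these data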;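 note: 0% = median of all compound wells on the plate and 100% = blocking peptide control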
Target sequence (P02675 whole entry, looked up): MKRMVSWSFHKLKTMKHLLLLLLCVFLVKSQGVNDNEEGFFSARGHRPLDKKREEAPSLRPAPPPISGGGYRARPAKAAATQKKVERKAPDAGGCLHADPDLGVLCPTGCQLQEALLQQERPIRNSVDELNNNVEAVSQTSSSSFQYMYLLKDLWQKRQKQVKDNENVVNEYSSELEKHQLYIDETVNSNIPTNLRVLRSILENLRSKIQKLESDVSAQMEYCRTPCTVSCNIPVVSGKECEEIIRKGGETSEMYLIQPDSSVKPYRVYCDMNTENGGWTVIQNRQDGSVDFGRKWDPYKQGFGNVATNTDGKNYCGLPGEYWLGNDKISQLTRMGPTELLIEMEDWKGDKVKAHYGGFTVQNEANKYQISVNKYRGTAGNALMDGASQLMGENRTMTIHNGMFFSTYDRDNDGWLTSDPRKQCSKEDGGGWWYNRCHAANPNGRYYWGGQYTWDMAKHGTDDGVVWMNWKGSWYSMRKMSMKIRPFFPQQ
Tn7 DDE FP = inhibitors of Tn7 peptide binding to human fibrin DD(E); inhibition, % at 8.3 µM; FP displacement of FITC-Tn7 peptide from fibrin DD(E); 0% = median of compound wells per plate; 370,000 compounds, 0.13% hits; P02675;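 active = inhibition above the mean of compounds falling within the control limits plus 3 SD of them, cut at about 14% in these data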;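 note: 0% = plate median of compound wells and 100% = 10 µM Aha-Tn7 peptide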
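Test system – human fibrin DD(E) · Times – 10 min preincubation, 3 h with tracer, room temperature · Detection – fluorescence polarization of the labelled Tn7 tracer · Measure – percent inhibition normalized to high-control wells · Benchmarks – high control wells with 10 µM unlabelled Aha-Tn7 peptide (full inhibition) · Repeats – singlicate testing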
MT1-MMP act inh = inhibitors of human MT1-MMP activation | HT1080 RFP-PRO-GFP cells, GFP/RFP ratio fluorescence, overnight; percent of plate control window, DMSO zero | P50281 | 360,000 compounds, 0.061% hits | GFP/RFP ratio change, % at 20 µM;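 active = GFP/RFP ratio change of at least 30% with cell ATP level not reduced by more than half and red fluorescence within 50% of control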
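Compound: 20 µM single dose, 1% DMSO / System: HT1080 RFP-PRO-GFP cells / Controls: DMSO and RFP-L50D-GFP cell wells / Read-out basis: GFP/RFP fluorescence ratio / Schedule: overnight compound exposure at 37 °C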
MT1-MMP act val = MT1-MMP (human) activation inhibition, single-concentration validation. shares compounds with MT1-MMP act inh. HT1080 RFP-PRO-GFP cells, GFP and RFP fluorescence ratio, overnight. inhibition, % at 20 µM. 200 compounds, 10% hits. AID 652235;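 active = inhibition of at least 50% in the primary cell screen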
* = called active by the depositor; / = no result shown.

SMILES | SKN-1 block | DDE Tn6 FP inh | Tn7 DDE FP | MT1-MMP act inh | MT1-MMP act val
CCOC(=O)C1=C(O)C(=O)N(C2CCCCC2)C1 | 3 | 1 | -1 | -1 | /
COc1cc(/C=C/C(=O)NCc2ccccn2)cc(OC)c1OC | 4 | 0 | 8 | 2 | /
C/C(=N\OC(=O)c1ccc(Br)cc1)c1ccccn1 | -6 | -2 | -11 | 4 | /
CCSc1nc(=S)n(Cc2ccccc2)c(C)c1C(C)=O | -1 | 3 | -10 | 35* | 8
O=C(O)c1ccc(N=N/C(=N\Nc2ccc(C(=O)O)cc2)c2ccccc2)cc1 | 14 | 9 | 0 | 31* | 23
Cc1cc2ccccc2n1CCNC(=O)C1CC1 | 47* | 5 | -9 | 32* | 2
COC(=O)c1sc(S(=O)(=O)NCCC(=O)O)c(C(=O)OC)c1C | 2 | -1 | 1 | -1 | /
COc1ccc(C2=NN(C(C)=O)C(c3cccs3)C2)cc1OC (stereo not given) | 21 | -4 | -5 | -2 | /
Nc1cccc2[nH]c(C(F)(F)F)nc12 | 7 | 11 | 5 | 51* | 27
Clc1cccc(Cl)c1Cn1cc(Br)cn1 | -30 | -5 | -5 | 0 | /
CC1=NN(c2ccccc2)C(=O)/C1=C/C=C/C=C/N(C)C | 66* | 1 | 2 | 40* | 38
COc1ccc(-c2nnc(NC(=O)CSc3ccc(Cl)cc3)s2)cc1OC | 9 | -2 | 0 | 37* | 6
C=C1C[C@H](O[C@@H]2O[C@H](CO)[C@@H](O)[C@H](O)[C@H]2O)[C@@H]2[C@H](OC(=O)[C@H]2C)[C@H]2[C@H](C)[C@H](O)C[C@@H]12 | 4 | -2 | -4 | 1 | /
CC1C(=O)N(Cc2cn(CC3CCCCC3)nn2)CCS(=O)(=O)N1Cc1ccc(-c2ccc(Cl)cc2)cc1 (stereo not given) | 1 | / | / | 40* | 11
Cc1nn(C)c(C(=O)NC(=S)Nc2ccccc2O)c1Cl | -13 | 1 | -1 | -4 | /
C#CCNC(=O)C[C@H]1C[C@@]2(C(=O)OC)C(=C[C@H](C(C)C)O[C@@H]2C2CC2)N(CCCCCCCC)C1=O | / | 3 | 8 | / | /
Cc1ccc(NC(=S)NCc2ccc3c(c2)cc(C)n3C)c(C)c1 | 28 | 2 | 2 | 33* | 6
COc1ccc(CN2C(=O)c3ccnn3CC2(C)c2nnnn2-c2c(C)cccc2C)cc1 (stereo not given) | / | -8 | -2 | / | /
CC1(c2ccccc2Cl)NC(=O)N(CC(=O)N2CCc3ccccc3C2)C1=O (stereo not given) | 10 | 0 | 5 | 0 | /
C/C(=C/c1oc2ccc(O)cc2c1[N+](=O)[O-])N(C)C | 13 | 9 | 3 | 43* | 32
COc1cccc(C2=Nc3cccc4cccc(c34)N2)c1 | 15 | -12 | 8 | 37* | 7
CC1=C/C(=C(/c2cc(C)c(O)c(Br)c2)c2ccccc2S(=O)(=O)O)C=C(Br)C1=O | 51* | 11 | -3 | 63* | 50*
CCCN1C(=O)/C(=C2/C=Cc3ccccc3N2CC)SC1=S | 5 | -5 | 1 | 45* | 44
Cc1nc2cc3sc(C)nc3cc2s1 | -5 | 12 | 6 | 8 | /
O=C(O)c1cccc(N2C(=O)CSC2=S)c1 | 4 | -4 | 3 | 36* | 8
SMILES | SKN-1 block | DDE Tn6 FP inh | Tn7 DDE FP | MT1-MMP act inh | MT1-MMP act val
CCN(C[C@H]1N[C@@](CC)(C(=O)OC)[C@H]2C(=O)N(Cc3ccccc3)C(=O)[C@@H]12)C(=O)c1ccccc1 | 12 | 9 | 0 | 1 | /
Cc1nc2c(ccc3nc(NC(=O)c4ccc5c(c4)OCCO5)sc32)s1 | 5 | 6 | -1 | -3 | /
CCOC(=O)c1c2c3c(c(Cl)ccc3[nH]c1=O)C(=O)c1ccccc1-2 | 8 | -1 | -3 | 44* | 22
CN(CCCS(=O)(=O)[O-])c1ccc(/C=C/c2ccc3ccccc3[n+]2C)cc1 | 37* | 3 | -2 | 40* | 17
CC(C)C[C@H]1COc2cc(N3CCSCC3)ccc2S(=O)(=O)N1C | / | -2 | -4 | / | /
COc1ccccc1NC(=O)c1ccc(S(=O)(=O)N(C)c2ccccc2OC)cc1 | 2 | -3 | 4 | 35* | 10
CNc1c(C(=O)O)ccc2c1C(=O)c1ccccc1C2=O | 16 | 1 | -1 | 34* | 26
COc1ccc(NS(=O)(=O)c2ccc(/C=C/C(=O)O)cc2)cc1S(=O)(=O)N1CCOCC1 | 3 | 7 | 0 | 11 | /
Cc1cc2cc(CN3C(=O)c4ccccc4C3=O)ccc2n1C | 46* | -5 | -6 | 32* | 13
Cc1cccc2c1NC1(CCCC1)CC2C (stereo not given) | 6 | 3 | 7 | 30* | -1
Cc1c(CCOC(=O)CC23CC4CC(CC(C4)C2)C3)sc[n+]1CC(=O)c1ccccc1 | -1 | 3 | -4 | -10 | /
O=C(NNc1c2ccccc2nc2ccccc12)c1ccc(Cl)cc1 | 41* | 1 | 4 | 40* | 26
O=C(CCc1ccccc1)Nc1ccc2ccccc2n1 | 19 | 4 | 4 | -1 | /
CC1(C)CCCN(C(=O)c2ccc3c(c2NCCO)C(=O)c2ccccc2C3=O)C1 | 35 | 1 | -1 | 40* | 32
CCCN1/C(=C2/SC(=S)N(CC)C2=O)C=Cc2ccccc21 | 35 | 0 | 4 | 40* | 35
CN(C)c1ccc(C(=O)c2ccc(O)cc2O)cc1 | 11 | 5 | 4 | -2 | /
CCn1c(O)c(/C=N/n2cnnc2)sc1=S | 2 | 1 | -9 | 30* | 3
CN(C)C=Nc1nc2c(Br)ccc(Br)c2cc1C(=O)NCC(C)(C)C | / | -4 | -1 | / | /
CCCCNC(=O)Cn1c(=O)oc2cc(S(=O)(=O)N3CC(C)CC(C)C3)ccc21 (stereo not given) | -9 | 6 | 9 | 10 | /
Cc1ccc(C)c(Cn2nnc3c(=O)[nH]c(C4CCN(S(=O)(=O)c5ccc(S(=O)(=O)N(C)C)cc5)CC4)nc32)c1 | 24 | 4 | -2 | 0 | /
CCCCCCCCN1C(=O)[C@@H](CC(=O)NCc2ccc(OC)c(OC)c2)C[C@@]2(C(=O)OC)C1=C[C@H](C(C)C)O[C@@H]2C1CC1 | / | 0 | 0 | / | /
CC(=O)Oc1ccc2oc(/C=C/N(C)C)c([N+](=O)[O-])c2c1 | 29 | 3 | -6 | 45* | 36
O=C1CSC(=S)N1CC1CCCO1 (stereo not given) | 2 | -3 | -2 | 35* | 1
CCOc1ccc(N2CC(=O)SC2=S)cc1 | 13 | -3 | -4 | 37* | 2
COc1ccc2sc(/C=C/c3ccccc3O)[n+](C)c2c1 | 37 | -13 | -10 | 34* | 8
CCOC(=O)[C@]12CCCC=C1N(CCC1=CCCCC1)C(=O)[C@H](CC(=O)NCC1CCCCC1)C2 | 12 | 1 | -4 | -10 | /
COc1ccc(Nc2nc(N)c3ccccc3n2)c(OC)c1 | 2 | -3 | -2 | 39* | 27
CN(C)c1ccc(N=Cc2nc(-c3ccccc3)oc2O)cc1 | 46 | -7 | -2 | -84 | /
